L major viab – Leishmania major promastigote growth inhibition, primary screen | inhibition, % at 10 µM | 200,000 compounds, 9% hits | Leishmania major promastigotes, resazurin fluorescence viability; in the data active means inhibition above about 50%;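 further: promastigotes grown with compound for 44 hours at 28 °C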
Dynein cargo inh – inhibitors of GR-EGFP nuclear translocation, primary screen, dynein cargo transport inhibitor project, imaging, high-content, 3617.4 mouse cells | test concentration mostly 20 µM; stimulated with dexamethasone, 1 µM; active compounds read low | z-score, hits read low | 220,000 compounds, 0.47% hits | AID 1381, 2008;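 active means plate z-score of nuclear minus cytoplasmic receptor signal below a set negative limit, without overly bright fluorescence or cell loss, cut at about -3.5 in these data, passing the limit was not always enough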;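 further: z-score of nuclear minus cytoplasmic ring GR-EGFP intensity difference per well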
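Schedule: 48 h induction, then 1 h compound, then 30 min agonist, 37 °C. Buffer or medium: tetracycline-free induction medium containing charcoal-stripped FBS. Reagent: 1.0 µM final dexamethasone stimulus. Evaluation: nuclear versus cytoplasmic GR-EGFP signal, averaged per well. Signal: high-content fluorescence imaging after fixation.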
MT stabilizer – microtubule stabilizers in HeLa cells, primary screen, imaging, high-content imaging | HeLa tubulin immunostaining HCS, 24 h; share of cells brighter than vehicle mean+2SD | 200,000 compounds, 0.83% hits | % tubulin-high responders, % at 10 µM | AID 2205, 2009;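 active means plate Z-score above 3 for both tubulin-high and condensed-nucleus cell shares, with cell loss under 80%, at 10 µM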;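 further: anti alpha tubulin signal scored within the nucleus-defined area of each cell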
b-catenin transl – modulators of beta-catenin nuclear translocation, primary screen, imaging, HeLa cells, immunofluorescence, high-content | nuclear translocation activity, % at 5 µM | 190,000 compounds, 0.3% hits | AID 1665, 2009;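 active means nuclear translocation activity above 50% at 5 µM, with a well cell count of 50 or more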;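 further: per-cell ratio of nuclear to cytoplasmic median beta-catenin stain intensity; plate controls were DMSO negative control for no effect and GSK-3 inhibitor IX positive control for full effect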
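Test system: human HeLa cells, endogenous beta-catenin. Times: 24 h compound exposure, 37°C. Measured by: beta-catenin immunofluorescence imaging with DAPI.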
HSV replic up – enhancers of HSV replication in host cells, fold increase, host cell viability. HSV replication augmentation in cells. maximum fold increase. 220,000 compounds, 0.005% hits. AID 1956, 2009; in the data active means maximum fold increase above about 1.5; tested in PC3 cells
* hit, by the source's call; i = inactive; ? = inconclusive; · = no result given. Hits are enriched below; roughly 8.9% of the tested compounds scored in any of these assays.

SMILES | L major viab | Dynein cargo inh | MT stabilizer | b-catenin transl | HSV replic up
CCc1cc2c(C)cc(=O)oc2cc1OC(=O)C1CCCN1C(=O)OC(C)(C)C (centres undefined) | 89.3* | -0.639 | 4.8 | -4.3 | i
Cc1ccnc(N2C(=O)c3cccc4c([N+](=O)[O-])ccc(c34)C2=O)c1 | 100.5* | 3.31 | 3.5 | 1.3 | ·
COc1ccc(CCNC(=O)COc2ccc(S(=O)(=O)NC3CCCCC3)cc2Cl)cc1 | 75.2* | 0.145 | 1.6 | -0.6 | i
CCCCNC(=O)CC(C(=O)N1CCc2ccccc21)n1ccnc1 (centres undefined) | 88.2* | 0.029 | 1.5 | · | i
COC(CNC(=O)c1ccc(N2CCc3ccccc32)c([N+](=O)[O-])c1)OC | 95.8* | 1.81 | 3.1 | -0.2 | i
C/C(=N\NC(=O)CCc1c[nH]c2ccccc12)c1ccc([N+](=O)[O-])cc1 | 61.0* | -1.16 | 1.9 | 1.5 | i
COc1ccccc1NS(=O)(=O)c1cc(NC(=O)c2ccc3c(c2)OCCO3)ccc1C | 57.8* | 1.06 | 2.4 | -3.1 | i
COC(=O)c1c(NC(=O)CN2CCCc3ccccc32)sc(C)c1C | 89.3* | -0.0578 | 4.2 | · | i
CC(=O)N(Cc1ccccc1)c1ccccc1C(=O)O | · | -0.642 | · | 0.2 | i
Cc1ccc(-c2noc(CCC(=O)Nc3cccc(C#N)c3)n2)cc1 | 4.5 | 0.167 | 3.0 | -6.9 | i
COc1ccc(C(=O)Nc2nc3ccccc3s2)cc1OC | 68.7* | -0.389 | 2.0 | -1.3 | i
CCOc1ccc(C(=O)Nn2cnnc2)cc1 | -8.0 | -0.855 | 3.9 | -2.3 | i
NNC(=O)c1ccc(N2CCc3ccccc32)c([N+](=O)[O-])c1 | 19.4 | 1.13 | 3.7 | -4.1 | i
CCOC(=O)c1c(C)[nH]c2cc(Br)c(O)cc12 | 17.2 | -0.237 | 3.1 | 1.8 | i
Cc1cc(C)c2sc(N(CCCN(C)C)C(=O)c3ccc(Br)s3)nc2c1 | 54.5* | 0.984 | 2.3 | 0.7 | i
CC(=O)N1c2ccc(N=Cc3cc(Br)cc(Br)c3O)cc2CC1C (centres undefined) | · | -0.226 | · | 43.0 | i
Cn1cccc1/C=C1\CC(C(C)(C)C)C/C(=C\c2cccn2C)C1=O (centres undefined) | 87.2* | -0.82 | 1.4 | -6.6 | ?
CCCc1ccc2c(N)c(C#N)sc2n1 | 2.8 | -1.53 | 3.0 | 1.1 | i
O=C(CC1CC2CCC1C2)OCC(=O)c1c[nH]c2ccccc12 (centres undefined) | 72.1* | -1.33 | 2.3 | 1.5 | i
CCn1c(Cc2ccccc2)nnc1SCc1cccc(C(=O)O)c1 | 60.9* | 1.26 | 1.3 | -2.3 | i
CC(=O)c1ccc2c(c1)Cc1cc(C(C)=O)ccc1-2 | -1.2 | 0.136 | 3.7 | 2.0 | i
N=c1c2c(-c3ccccc3)c(-c3ccccc3)n(Cc3ccco3)c2ncn1CCCN1CCOCC1 | 100.5* | -0.639 | 44.1 | 6.9 | i
COc1ccc(/C=C/C(=O)Nc2ccncc2)cc1OC | 2.5 | -0.641 | 1.4 | 1.9 | i
Cc1ccsc1C1NC(=O)c2c(sc3c2CCN(C)C3)N1 (centres undefined) | 88.4* | -0.596 | 3.4 | -6.5 | ?
CCn1c(-c2csc(C(C)C)c2)n[nH]c1=S | -10.9 | -0.7 | 6.8 | -2.0 | i
SMILES | L major viab | Dynein cargo inh | MT stabilizer | b-catenin transl | HSV replic up
N#Cc1ccccc1OCC(=O)C1CC1 | · | 0.207 | · | 1.6 | i
Cc1ccc(NC(=O)C2CC(Cl)=CCC2C(=O)O)c([N+](=O)[O-])c1 (centres undefined) | -5.7 | 0.408 | 2.8 | 1.1 | i
CCCc1nc2ccc([N+](=O)[O-])cc2[nH]1 | 0.7 | 1.3 | 3.1 | 0.5 | i
Clc1ccc(-c2n[nH]c3c2Cc2ccccc2-3)cc1Cl | · | -0.103 | · | -0.8 | i
Cc1ccc2[nH]c3c(c2c1)CCCC3=O | -1.4 | 0.813 | 11.6 | 8.4 | i
Cc1c(C(=O)OCCOC(C)C)[nH]c2c1C(=O)CC(c1ccco1)C2 (centres undefined) | 5.4 | -0.406 | 6.5 | 118.1* | i
COc1ccc(NS(=O)(=O)c2cc(NC(=O)c3cccc(OCc4c(C)noc4C)c3)ccc2OC)cc1 | 97.9* | -0.587 | 13.3* | 63.2* | i
O=C1CC(N2CCN(Cc3ccccc3)CC2)C(=O)N1 (centres undefined) | 1.4 | -0.528 | 2.9 | 0.5 | i
Cc1ccccc1-n1c(SCC(=O)N2CCN(c3ccccc3)CC2)nnc1-c1ccncc1 | 62.1* | -0.556 | 10.5 | -0.9 | i
COCCn1nnnc1C(C(C)C)N(Cc1ccccc1)Cc1cc2cc(OC)ccc2[nH]c1=O (centres undefined) | 12.6 | -0.992 | 2.7 | -2.2 | i
CCc1nc2c(nnn2Cc2ccc(F)cc2)c(=O)[nH]1 | -3.7 | -0.901 | 1.8 | · | i
O=c1oc2ccccc2nc1/C=C(\O)c1ccc(Br)cc1 | · | 0.11 | · | 1.6 | i
CCc1nnc(NC(=O)CSc2nnc(COc3ccc(C)cc3)n2-c2ccccc2)s1 | -5.7 | 1.64 | 33.2* | 0.4 | i
CN1CCN(Cc2ccc(OCc3ccccc3)cc2)CC1 | 94.8* | 1.89 | 3.2 | -2.0 | i
COc1ccc(/C=C/C(=O)NC(=S)NNC(=O)Cc2cccs2)cc1OC | 98.6* | 0.0432 | 2.8 | · | i
COCCCNC(=S)NC1CCCCC1 | -5.1 | 0.438 | 3.0 | -6.2 | i
Cc1ccc(Oc2ccc(-c3nc(N)nc(N)n3)cc2)cc1 | 97.6* | -0.0428 | 2.0 | -0.5 | i
CC(=O)c1c(C)nc(-c2ccc(OCC(=O)Nc3ccc(F)cc3)cc2)n1O | -4.6 | 0.728 | 1.3 | -2.6 | i
COc1cccc(N2CCN(Cc3cccnc3)CC2)c1 | 40.9 | 0.155 | 3.4 | -6.4 | i
Nc1cc(C(=O)c2ccccc2)ccc1N1CCOCC1 | 53.7* | -0.921 | 2.2 | -1.4 | i
Nc1c(C(=O)Nc2nccs2)sc2nc(-c3cccs3)cc(C(F)(F)F)c12 | 0.2 | -1.3 | 2.6 | -1.9 | ·
CN1[C@@H](CC(=O)c2ccccc2)CCC[C@H]1C[C@H](O)c1ccccc1 | 88.5* | 0.116 | 2.0 | -0.7 | ·
CCOC(=O)C1=C(Cc2ccc(C)cc2)C(=O)c2ccccc2C1=O | 14.3 | -0.511 | 1.3 | · | ?
COc1ccc(Cl)cc1N(CC(=O)Nc1cccc(SC)c1)S(C)(=O)=O | 61.5* | 0.132 | 2.4 | -6.0 | i
